The assay concerns the target T1, Renin (Homo sapiens, UniProt P00797).
T1 sequence (P00797 whole entry): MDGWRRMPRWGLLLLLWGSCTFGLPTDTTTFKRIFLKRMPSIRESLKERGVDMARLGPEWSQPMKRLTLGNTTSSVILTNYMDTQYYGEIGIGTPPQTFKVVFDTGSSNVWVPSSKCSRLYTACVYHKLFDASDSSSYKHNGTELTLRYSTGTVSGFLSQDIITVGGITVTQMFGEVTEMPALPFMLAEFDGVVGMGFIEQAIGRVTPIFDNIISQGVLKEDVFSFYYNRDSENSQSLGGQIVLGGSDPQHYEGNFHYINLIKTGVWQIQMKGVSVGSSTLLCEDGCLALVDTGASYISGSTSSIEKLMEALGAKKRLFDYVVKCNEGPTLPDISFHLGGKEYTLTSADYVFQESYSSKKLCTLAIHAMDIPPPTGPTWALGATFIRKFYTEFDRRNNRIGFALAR
In words: Inhibition of human plasma renin. Format: cell-free. The method, boiled down:
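IC50 taken as the inhibitor concentration at which 50% of renin enzymatic activity remains.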

Molecules are shown by their SMILES. Numbered stars: 1 amine (or outer) side, 2 acyl side, 3 side chain; on linkers, the order of the positions; unused ones are H or OH. Square brackets hold non-standard residues; d marks the D form. Peptide text beside a SMILES is read from it. * marks the point of attachment. ξ: configuration not given here. LeuΨ(ξCHOHCH2)Val = CC(C)C[C@H](N[*:1])C(O)C[C@H](C(=O)[*:2])C(C)C; X1 = CC(C)[C@H](C[C@H](O)[C@H](CC1CCCCC1)N[*:1])C(=O)[*:2]; Suberoyl(NMe-taurine) = CN(CCS(=O)(=O)O)C(=O)CCCCCCC(=O)*; X3 = CC(C)C[C@H](N[*:1])[C@@H](O)C[C@H](C(=O)[*:2])C(C)C; NH(2-picolyl-N-oxide) = [O-][n+]1ccccc1CN*; γGlu = O=C(O)[C@H](CCC(=O)[*:2])N[*:1]; NMeH = CN[C@@H](Cc1c[nH]cn1)C(=O)O; NHCH2(2-pyridyl) = c1ccc(CN*)nc1; X4 = O=C(CCCO[P+]([O-])(O)O)*; X5 = O=C(CCCOP(=O)(O)O)*; X2 = O=C(COP(=O)(O)O)*

As for `CC(C)CCNC(=O)[C@@H](C[C@H](O)[C@H](CC1CCCCC1)NC(=O)[C@H](Cc1c[nH]cn1)N(C)C(=O)[C@H](Cc1ccccc1)NC(=O)CC(C)(C)N)C(C)C`, the midpoint of inhibition, the IC50, lay at 410 pM.
With `CC[C@H](C)[C@H](NC(=O)[C@@H](C[C@H](O)[C@H](CC(C)C)NC(=O)[C@H](Cc1c[nH]cn1)N(C)C(=O)[C@H](Cc1ccccc1)NC(=O)CCCCCCC(=O)N(C)CCS(=O)(=O)O)C(C)C)C(=O)NCc1ccccn1` the figure was 660 pM; with `CC(C)CCNC(=O)[C@@H](C[C@H](O)[C@H](CC1CCCCC1)NC(=O)[C@H](Cc1c[nH]cn1)N(C)C(=O)[C@H](Cc1ccccc1)NC(=O)[C@@H]1CCCN1C(=O)CC[C@H](N)C(=O)O)C(C)C`, 280 pM.
With `CC[C@H](C)[C@H](NC(=O)[C@@H](C[C@H](O)[C@H](CC1CCCCC1)NC(=O)[C@H](Cc1c[nH]cn1)N(C)C(=O)[C@H](Cc1ccccc1)NC(=O)CC(C)(C)N)C(C)C)C(=O)NCc1cccc[n+]1[O-]` the figure was 430 pM.
As to `CC[C@H](C)[C@H](NC(=O)[C@@H](C[C@H](O)[C@H](CC1CCCCC1)NC(=O)[C@H](Cc1c[nH]cn1)N(C)C(=O)[C@H](Cc1ccccc1)NC(=O)CC(C)(C)N)C(C)C)C(=O)NCc1ccccn1`, half-maximal inhibition (IC50) required 290 pM.
For the compound `CC[C@H](C)[C@H](NC(=O)[C@@H](C[C@H](O)[C@H](CC(C)C)NC(=O)[C@H](Cc1c[nH]cn1)N(C)C(=O)[C@H](Cc1ccccc1)NC(=O)CCCCCCC(=O)N(C)CCS(=O)(=O)O)C(C)C)C(=O)NCc1cccc[n+]1[O-]`, the IC50 – broadly, the concentration that inhibits the measured activity by half – is 1200 pM.
The compound `CC[C@H](C)[C@H](NC(=O)[C@@H](CC(O)[C@H](CC(C)C)NC(=O)[C@H](Cc1c[nH]cn1)N(C)C(=O)[C@H](Cc1ccccc1)NC(=O)[C@@H]1CCCN1C(=O)COP(=O)(O)O)C(C)C)C(=O)NCc1cccc[n+]1[O-]` (some centres undefined) (X2-PF[NMeH][LeuΨ(ξCHOHCH2)Val]I-{NH(2-picolyl-N-oxide)}) came in with an IC50 of 2500 pM.
`CC[C@H](C)[C@H](NC(=O)[C@@H](C[C@H](O)[C@H](CC(C)C)NC(=O)[C@H](Cc1c[nH]cn1)N(C)C(=O)[C@H](Cc1ccccc1)NC(=O)[C@@H]1CCCN1C(=O)COP(=O)(O)O)C(C)C)C(=O)NCc1ccccn1` (X2-PF[NMeH][X3]I-{NHCH2(2-pyridyl)}) registered an IC50 of 1600 pM.
`CC[C@H](C)[C@H](NC(=O)[C@@H](CC(O)[C@H](CC(C)C)NC(=O)[C@H](Cc1cnc[nH]1)N(C)C(=O)[C@H](Cc1ccccc1)NC(=O)[C@@H]1CCCN1C(=O)CCCO[P+]([O-])(O)O)C(C)C)C(=O)NCc1cccc[n+]1[O-]` (some centres undefined) (X4-PF[NMeH][LeuΨ(ξCHOHCH2)Val]I-{NH(2-picolyl-N-oxide)}) showed a concentration for half-maximal inhibition (IC50) of 1900 pM.
For the compound `CC[C@H](C)[C@H](NC(=O)[C@@H](C[C@H](O)[C@H](CC(C)C)NC(=O)[C@H](Cc1c[nH]cn1)N(C)C(=O)[C@H](Cc1ccccc1)NC(=O)[C@@H]1CCCN1C(=O)CCCOP(=O)(O)O)C(C)C)C(=O)NCc1ccccn1` (X5-PF[NMeH][X3]I-{NHCH2(2-pyridyl)}), the midpoint of inhibition, the IC50, lay at 450 pM.
With `CC[C@H](C)[C@H](NC(=O)[C@@H](CC(O)[C@H](CC(C)C)NC(=O)[C@H](Cc1c[nH]cn1)N(C)C(=O)[C@H](Cc1ccccc1)NC(=O)[C@@H]1CCCN1C(=O)CCCCCCC(=O)N(C)CCS(=O)(=O)O)C(C)C)C(=O)NCc1cccc[n+]1[O-]` (some centres undefined) ({Suberoyl(NMe-taurine)}-PF[NMeH][LeuΨ(ξCHOHCH2)Val]I-{NH(2-picolyl-N-oxide)}) the figure was 310 pM; with `CC[C@H](C)[C@H](NC(=O)[C@@H](CC(O)[C@H](CC(C)C)NC(=O)[C@H](Cc1c[nH]cn1)N(C)C(=O)[C@H](Cc1ccccc1)NC(=O)[C@@H]1CCCN1C(=O)CCCCCCC(=O)N(C)CCS(=O)(=O)O)C(C)C)C(=O)NCc1ccccn1` (some centres undefined) ({Suberoyl(NMe-taurine)}-PF[NMeH][LeuΨ(ξCHOHCH2)Val]I-{NHCH2(2-pyridyl)}), 1800 pM.
Consider `CC[C@H](C)[C@H](NC(=O)[C@@H](C[C@H](O)[C@H](CC1CCCCC1)NC(=O)[C@H](Cc1c[nH]cn1)N(C)C(=O)[C@H](Cc1ccccc1)NC(=O)[C@@H]1CCCN1C(=O)CC[C@H](N)C(=O)O)C(C)C)C(=O)NCc1cccc[n+]1[O-]` (γGlu-PF[NMeH][X1]I-{NH(2-picolyl-N-oxide)}), for which the half-maximal inhibitory concentration (IC50) came out at 320 pM.
With `CC[C@H](C)[C@H](NC(=O)[C@@H](C[C@H](O)[C@H](CC1CCCCC1)NC(=O)[C@H](Cc1c[nH]cn1)N(C)C(=O)[C@H](Cc1ccccc1)NC(=O)[C@@H]1CCCN1C(=O)CC[C@H](N)C(=O)O)C(C)C)C(=O)NCc1ccccn1` (γGlu-PF[NMeH][X1]I-{NHCH2(2-pyridyl)}) the figure was 290 pM.

Source of the values: ChEMBL document CHEMBL1125875, “Renin inhibitory peptides. Incorporation of polar, hydrophilic end groups into an active renin inhibitory peptide template and their evaluation in a human renin infused rat model and in conscious sodium-depleted monkeys” (J Med Chem, 1991).
